Assay outcomes: PubChem BioAssay, several laboratories
aDG glyco act – alpha-DG glycosylation activation | Pro5-aDG cells, alpha-DG glycosylation AlphaScreen (IIH6); 0% Pro5, 100% B10-LARGE cell signal | activation, % at 10 µM | actives 0.22% (n = 360,000) | AID 624168;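 active means activation of at least 8% versus controls, or a plate z-score of at least 8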;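 further: Pro5 are CHO cells carrying HIG-tagged alpha-DG that lacks glycosylation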
GASC-1 inh – human JMJD2C demethylase inhibition; Q9H3R0; GST-JMJD2C(1-420) H3K9me3 demethylation, DELFIA europium; inhibition, % at 2.35 µM; actives 0.069% (n = 330,000); AID 2099;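 active means more than half of a compound's replicate wells show inhibition beyond 50%, single wells judged on their own value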;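 further: signal counts dimethyl H3K9 product captured on neutravidin plate; 0% = median of DMSO wells and 100% = 0.3 times that DMSO median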
GC-B act – GC-B (human) receptor activation; P20594; HEK293-GC-B cells, CNP EC30, cGMP TR-FRET; 0% at EC30 CNP, 100% saturating CNP; activation, % at 10 µM; actives 0.11% (n = 370,000); AID 1920062;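 active means activation at 10 µM reaching about 35% in either raw or pattern-adjusted values, limit read from the data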
Lipid droplet – modulators of hepatic lipid droplet formation; inhibition, % at 6.5 µM; actives 0.4% (n = 240,000); AML12 mouse hepatocytes, oleate lipid droplets, BODIPY imaging;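 active means lipid droplet intensity inhibited by at least 50%, with more than 500 cells counted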
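Test system: AML12 mouse liver cells; schedule: overnight exposure; technique: high-content imaging of BODIPY-stained droplets and DAPI nuclei; read-out: % inhibition of corrected integrated BODIPY droplet signal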
NR3A LBD binder – modulates the human NR3A ligand-binding domain. NR3A LBD differential scanning fluorimetry, Tm shift; 0% = protein alone, 100% = glycine-bound protein. Tm shift relative to glycine control, % at 25 µM. actives 2.5% (n = 340,000);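 active means melting temperature shift of at least 10% of the positive control shift, at one fixed dose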
GC-A act – GC-A (human) enzyme activation; HEK293 GC-A cells, cGMP TR-FRET, EC30 ANP; 0% at EC30 ANP, 100% saturating ANP; actives 0.14% (n = 370,000); activation, % at 10 µM; P16066; in the data active means activation above about 40%
* marks the source's active call; other numbers are inactive results; i = inactive; nt = no result given. Hits are enriched below; roughly 3% of the tested compounds scored in any of these assays.

SMILES	aDG glyco act	GASC-1 inh	GC-B act	Lipid droplet	NR3A LBD binder	GC-A act
CC(=O)O[C@@H]1C=C[C@@H](C#Cc2ccc(C(C)(C)C)cc2)O[C@@H]1COC(=O)NCc1ccccc1	nt	nt	1	nt	nt	-2
COc1ccccc1/C=C/CN1CCC(Oc2cc(C(=O)NC3CC3)ccc2OC)CC1	0	-6	-1	1	2	-1
Cc1nn(-c2ccccc2)c(N2CCCC2)c1/C=N/Nc1ccc(S(=O)(=O)Nc2ccccc2)cc1[N+](=O)[O-]	0	0	4	82*	1	-2
COc1ccc2[nH]cc(CCNC(=O)c3ccc([N+](=O)[O-])cc3)c2c1	0	9	-2	-41	12*	2
Cc1cc(C)cc(NC(=O)C(=O)NCC2CCCN2S(=O)(=O)c2cccs2)c1 (stereo not drawn)	0	-28	-2	nt	0	4
Cc1cc(O)c(C(C)C)cc1C1(c2cc(C(C)C)c(O)cc2C)OC(=O)c2ccccc21	0	-11	1	11	11*	-22
CCOC(=O)c1ccc(NC(=O)c2c(N)n(C)c(=O)n(C)c2=O)cc1	0	-10	-5	nt	1	2
Fc1ccc(-c2ccc(Nc3cccc(F)c3)nn2)cc1	0	-5	-2	8	30*	-4
CSc1nc(-c2ccccc2)nc(C(C)C)n1	0	2	9	nt	3	-2
CN(CC(=O)NC1CC(C)(C)NC(C)(C)C1)S(=O)(=O)c1ccc(Br)cc1	0	-10	2	-2	13*	3
COc1ccc(NC(=O)CSC2=C(C#N)C(c3ccco3)C(C(=O)Nc3nc4ccccc4s3)=C(C)N2)cc1 (stereo not drawn)	0	3	-5	nt	8	-3
COc1ccccc1NS(=O)(=O)c1cc([N+](=O)[O-])ccc1N/N=C/c1sc(N2CCOCC2)nc1-c1ccccc1	-1	-1	-1	25	6	1
CCN(C(=O)COC(=O)CCOc1ccccc1)c1c(N)n(Cc2ccccc2)c(=O)[nH]c1=O	0	4	-1	nt	2	-2
COc1ccc(C(=O)N/N=C(/C)c2cccc(NC(=O)C(F)(F)F)c2)cc1	0	0	1	5	10*	-1
S=C(NCCSCc1ccccc1Cl)Nc1ccccc1	1	9	4	2	7	3
O=C(CCNC(=O)c1ccc(Cl)cc1)Nc1cccc(S(=O)(=O)N2CCCCCC2)c1	0	-4	-10	nt	29*	-4
COc1cc(OC)cc(-c2c(C#Cc3ccsc3)c3cc(-c4ccc5c(c4)OCO5)ccc3n2C)c1	0	nt	0	nt	-4	-2
CCc1ccc(Nc2nnc(SCC(=O)Nc3sccc3C(N)=O)s2)cc1	0	1	-4	20	10*	-18
CCCC(=O)Nc1ccc(C(=O)Nc2nnc(COC)s2)cc1	0	19	1	nt	-26	-3
COc1ccc(OC)c(S(=O)(=O)N2CCC(C(=O)NCCc3ccc(OC)c(OC)c3)CC2)c1	0	-21	1	-11	11*	4
N#CCC(=O)Nc1ccc(C(=O)NNC(=S)NC2CCCCC2)cc1	0	6	0	nt	29*	2
O=C(Nc1nccs1)c1ccc(-c2ccc(F)cc2)o1	0	1	2	2	-17	5
CC(=O)Nc1cccc(C(=O)OCC(=O)NNC(=O)c2ccc([N+](=O)[O-])cc2)c1	0	0	-6	nt	3	4
CCc1ccc(-c2cc(C)no2)cc1S(=O)(=O)NCCN1CCC(C)CC1	0	-39	-8	-24	15*	-18
O=C(NNC(=O)c1ccncc1)Nc1ccc(N=Nc2ccccc2)cc1	0	nt	0	nt	21*	6
Cc1cccc(-c2oc3ccc(-c4ccc5c(c4)OCO5)cc3c2/C=C/c2ccc(N)cc2)c1	8.1*	-13	nt	nt	3	nt
COc1ccc([C@H]2OC(=O)C[C@@H]2C(=O)N2CCN(c3ccccc3Cl)CC2)cc1OC	nt	nt	-7	nt	nt	-14
COC(=O)[C@H](Cc1ccccc1)N(Cc1cn(Cc2ccccc2)nn1)S(=O)(=O)c1ccccc1Br	nt	nt	-6	nt	nt	-6
O=C(CSc1nc(Nc2ccccc2)nc(N2CCOCC2)n1)Nc1cccc([N+](=O)[O-])c1	0	-1	15	-17	17*	13
CCCCCCCCN1C(=O)[C@@H](CC(=O)N2CCCCC2)C[C@@]2(C(=O)OC)C1=C[C@H](C(C)(C)C)O[C@@H]2C	nt	nt	-6	nt	nt	-8
